B1: tRNA (parent)
chain: GUUCCGUUGGCGUAAUGGUAACGCGUCUCCCUCCUAAGGAGAAGACUGCGGGUUCGAGUCCCGUACGGAACG

Variants of: B1
Assay: yeast fitness, log relative to wild type (ln ratio); higher = fitter; tRNA-Arg(CCU), competitive growth, 37 C, 1 M NaCl
In short: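 In BY4742 missing the chromosomal gene, a combinatorial tRNA-Arg(CCU) variant library was maintained on a HIS3 centromeric plasmid. Selection ran ~6.5 generations (~26.5 h) in SC-HIS 1M NaCl at 37 °C, following 4 generations in SC-HIS at 30 °C, with three outputs per input and variant counts by 125 bp paired-end Illumina sequencing. Fitness is the natural log of a genotype's generations relative to the wild type's, with generations taken as inverse-variance-weighted, OD-scaled log2 output/input frequency.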

Row | Variant | yeast fitness (ln)
1 | U2G A43C C66U A70G | -0.156
2 | G1A U2C G6A A43C C46U A69G A70G | -0.191
3 | U2C G6U C27U C66A A69G A70G C71U | -0.0793
4 | G1A U2G G6U C27U C46U C66A C71U | -0.175
5 | G1A G6U C27U C46U C66U A69G A70G | -0.28
6 | U2C G6U C66U A70G | -0.0259
7 | G1A G6U C66A | -0.0927
8 | G1A U2G G6U C27U A43C A70G C71U | -0.588
9 | G6U C27U C46U A70U | -0.167
10 | C27U A43C C46U A69G A70G | -0.0876
11 | G1A U2C A43C A69G A70U | -0.0414
12 | G6A C27U A43C C66U A70U | -0.169
13 | G1A U2C C27U A69G C71U | -0.131
14 | G1A U2G G6A C27U A43C C46U A70U | -0.215
15 | U2C A43C C66A | -0.0546
16 | G1A U2G G6A C46U A69G A70U | -0.165
17 | U2G A43C C66U A69G A70G | -0.222
18 | U2C G6A C27U C46U C66A A69G A70U C71U | -0.384
19 | G6A C27U A43C C46U C66U A70U C71U | -0.435
20 | G1A U2G A43C C46U C66U A69G A70U | -0.181
21 | C27U C46U A70U | -0.0227
22 | G6U C46U C66A A69G C71U | -0.0515
23 | G1A U2G C27U C66A A69G A70U C71U | -0.342
24 | G1A G6U A43C C66U A70G | -0.339

Row | Variant | yeast fitness (ln)
25 | U2G G6A C27U C66U A70G C71U | -0.203
26 | G6U A70U | -0.0758
27 | U2C G6U C27U A43C C66A A69G A70G C71U | -0.431
28 | G1A U2G G6A C27U A43C C46U A69G A70G | -0.382
29 | G6U C27U A43C C46U A69G A70G | -0.339
30 | G1A U2G A43C C66U A70U C71U | -0.333
31 | U2G G6U C27U C66A A70U | -0.0251
32 | G1A U2C C27U A69G A70U | -0.0698
33 | G1A G6A C46U C66U A69G A70U C71U | -0.363
34 | G1A U2G G6A C66A A69G A70G C71U | -0.257
35 | C27U C46U C66A A69G A70U C71U | -0.396
36 | U2G G6A C27U A43C C66U A69G A70G C71U | -0.386
37 | G1A U2G G6U C66U A69G A70U | -0.386
38 | G1A G6U C66U A69G A70G | -0.288
39 | G1A U2G C27U C46U C66U A69G A70G C71U | -0.267
40 | G1A U2C A43C C66U A69G A70U C71U | -0.279
41 | U2C G6A C27U C66U A69G A70U | -0.138
42 | G6U A43C C66A A69G C71U | -0.368
43 | U2G C46U C66U A70G | -0.11
44 | G1A U2C G6U C66A A70U | -0.234
45 | G1A U2G G6U A43C C46U C66U A70G | -0.344
46 | U2C A43C A69G A70U C71U | -0.32
47 | U2C G6A C27U C66U A69G A70U C71U | -0.386
48 | G6A A43C C46U C66U A69G A70U C71U | -0.233

Row | Variant | yeast fitness (ln)
49 | G1A U2G G6A C27U C46U C66U A69G A70U | -0.219
50 | G1A C66A C71U | -0.113
51 | G1A U2G A43C C46U A69G C71U | -0.18
52 | C46U C66U C71U | -0.0591
53 | U2C A43C C66A A70U | -0.0829
54 | G6U | -0.0403
55 | G6U C66U A70G C71U | -0.168
56 | G1A U2G C27U C71U | -0.108
57 | U2G G6A C46U C66A A70G | -0.056
58 | U2C G6A C27U A43C C46U C66A A70G | -0.101
59 | G6U A43C C66U A70G C71U | -0.392
60 | G1A U2G G6A C27U C46U C66U A69G A70G | -0.272
61 | G1A U2C C27U C46U C66A C71U | -0.12
62 | G1A C46U A70U C71U | -0.0276
63 | U2G G6U A43C C46U A70U C71U | -0.168
64 | G1A U2C A43C C66A A70G C71U | -0.128
65 | U2C G6U C46U C66U A69G A70U | -0.0758
66 | G1A U2C G6A C27U C46U C71U | -0.157
67 | U2C G6U C27U A43C A70G C71U | -0.324
68 | G1A U2C G6U C27U C46U C66A A70U | -0.0687
69 | C27U C46U C66U A70U | -0.0808
70 | G1A U2G G6A A43C C66U A70U | -0.434
71 | G1A G6A C27U A43C A69G A70U C71U | -0.684
72 | G1A U2G G6U A43C A70G C71U | -0.323

Row | Variant | yeast fitness (ln)
73 | G1A U2C G6U C27U A43C C46U C66U A69G A70G C71U | -0.316
74 | U2G C27U A43C C46U A70G | -0.227
75 | C27U C66U A70U | -0.0893
76 | G1A C27U A43C C71U | -0.0801
77 | U2C G6A C27U C46U A69G A70U C71U | -0.295
78 | G1A G6A C66A A70U C71U | -0.163
79 | G1A U2C G6A A43C C46U A69G A70G C71U | -0.119
80 | G1A U2C G6A A70U C71U | -0.126
81 | G6U C27U C46U C66A A70G | -0.04
82 | G1A U2G G6A A43C C46U A70G C71U | -0.202
83 | G6U C27U | -0.111
84 | U2C G6A A70G | -0.0119
85 | G1A G6A C66U A70U C71U | -0.216
86 | U2C G6A C66U A69G A70G | -0.0273
87 | G1A U2G G6U C27U A43C | -0.3
88 | G1A G6U C27U | -0.16
89 | U2C G6U C27U C46U C66A A70G | -0.0216
90 | U2C G6U A43C C66U A70G | -0.279
91 | G1A C46U C66A A69G A70G C71U | -0.178
92 | G6A C27U A43C C66U A70U C71U | -0.441
93 | G1A U2G C46U C66A A70G | -0.152
94 | U2C G6U C27U C66A A69G A70G | -0.0927
95 | G1A G6U C27U A43C C46U | -0.258
96 | G1A U2G C46U A69G A70U C71U | -0.0215

Row | Variant | yeast fitness (ln)
97 | U2G A43C C66U A70U C71U | -0.351
98 | G1A G6U A43C C46U C66U A69G C71U | -0.43
99 | U2G G6U C66U A70U C71U | -0.303
100 | G1A U2C G6U A43C | -0.116
101 | U2G G6U C66U A70U | -0.0342
102 | G1A U2C C46U C66U C71U | -0.119
103 | G1A U2G G6U A43C C46U C66A C71U | -0.234
104 | U2C G6U C27U A43C C46U C66A A70U C71U | -0.164
105 | G1A U2C A43C A69G C71U | -0.202
106 | U2C G6A C27U A43C C46U A69G A70U | -0.122
107 | G1A G6A A70U C71U | -0.153
108 | G1A G6A C27U C71U | -0.238
109 | G1A U2C C27U C46U A69G A70U C71U | -0.359
110 | G6U A43C C46U C66U C71U | -0.254
111 | U2G G6U C46U A70U C71U | -0.461
112 | G6U C27U C66A A69G A70G | -0.35
113 | G1A U2C G6A C27U A43C C46U A69G A70G | -0.225
114 | G1A U2C G6U C27U A43C A69G A70G C71U | -0.238
115 | U2G G6A C27U C46U C66A C71U | -0.213
116 | G1A U2G G6A A43C A70G | -0.304
117 | C27U A43C C66U A70G C71U | -0.211
118 | A43C C46U C66U A69G C71U | -0.273
119 | G1A U2C G6U C27U A43C C46U C66A A70U | -0.0771
120 | G1A U2C C66A A70G C71U | -0.208

Row | Variant | yeast fitness (ln)
121 | U2C C46U | 0.0244
122 | G1A U2C G6U C27U C46U A69G A70G | -0.176
123 | G1A U2G G6U C46U A69G A70U C71U | -0.279
124 | G1A U2C G6U C27U A43C C46U A70U | -0.151
125 | U2G C46U C66U A70G C71U | -0.115
126 | U2C G6U C46U C66A A70G | -0.013
127 | G1A G6A A43C C46U A70G | -0.188
128 | G1A U2C G6A C46U A70G | -0.179
129 | G1A G6A C27U C46U C66A C71U | -0.11
130 | G1A G6U C27U C46U C66U A70G C71U | -0.302
131 | G1A G6A C27U C66U A69G A70G C71U | -0.442
132 | U2G G6A C27U | -0.0425
133 | G6A C27U C66A A70G | -0.136
134 | G6U C27U A43C A69G A70U C71U | -0.462
135 | C27U C66A A69G A70U C71U | -0.356
136 | C27U A43C C71U | -0.114
137 | G1A C27U A43C C46U A70U C71U | -0.29
138 | G1A C27U C66U A69G C71U | -0.285
139 | U2G G6A A43C C71U | -0.195
140 | G6A C27U C66U A69G | -0.0541
141 | G6U C27U A69G A70U C71U | -0.513
142 | U2C G6U C27U A43C C46U C66U A69G A70G C71U | -0.275
143 | G1A C46U C66U A70U C71U | -0.214
144 | C27U A43C C46U C66U A70U | -0.109

Row | Variant | yeast fitness (ln)
145 | G1A C27U C46U C66U A70G | -0.157
146 | U2G C27U C46U C66U A69G C71U | -0.312
147 | G6U C27U A43C C46U C66U | -0.271
148 | G1A C27U A43C C46U C66A A69G A70U C71U | -0.415
149 | G1A A43C A70G C71U | -0.095
150 | G6A C27U A69G A70U | -0.243
151 | G1A C27U A69G | -0.295
152 | G1A U2G G6A A43C A69G A70G | -0.238
153 | G1A G6U C27U A70U | -0.232
154 | G1A G6U C27U A43C C66A A69G A70G C71U | -0.417
155 | G1A U2G G6A C46U C66U A69G A70G C71U | -0.413
156 | U2G G6A C27U A43C C66U A69G A70U C71U | -0.434
157 | G1A U2G G6U A43C A69G A70U C71U | -0.428
158 | G1A G6A C66U A70G C71U | -0.0543
159 | U2G C27U C66U A69G A70G C71U | -0.264
160 | G1A G6U C46U C66A A70U | -0.0534
161 | G1A U2G G6U C27U C46U C66U A70G | -0.437
162 | G1A U2G G6U A69G A70G | -0.183
163 | G1A G6U C27U A43C C66U A69G C71U | -0.258
164 | G1A U2G G6U A43C C46U A69G A70G | -0.334
165 | G1A G6U A43C C66A A69G C71U | -0.863
166 | G1A U2G G6A C27U A43C C46U C66A A69G C71U | -0.275
167 | G1A U2G C46U C66U A69G A70U C71U | -0.321
